Results reported in the array DNA melting data of Ke et al. (doi:10.1101/2024.01.08.574731).

Experiments:
[1] = folding enthalpy; higher = less favourable; fluorescence melt of hairpins on a sequencing array, two-state fit; conditions: sodium 0.088 M
Outline: (§1)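 Melting temperature and folding enthalpy were derived from bootstrapped two-state fits. The fitted temperatures were raised by 9.35 °C to agree with UV melts, and four replicates were combined by inverse variance. The underlying data were Cy3 fluorescence images of library hairpins, with annealed Cy3 and quencher oligos, on a sequenced MiSeq flow cell in 50 mM Na-HEPES pH 8.0, 25 mM NaCl, taken in 2.5 °C steps up to 60 °C, normalised to pre-quench Cy3 and to control constructs.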

[2] = melting temperature; fluorescence melt of hairpins on a sequencing array, two-state fit, raised by 9.35 °C to match UV melts; conditions: sodium 0.088 M
Outline: as §1

Row | Sequence | folding enthalpy [1] | Tm [2]
1 | GCGGATGGCCGC ((((....)))) | -21 kcal/mol | 54.6 °C
2 | GCGGATGTCCGC ((((....)))) | -22.7 kcal/mol | 57.5 °C
3 | GCGGATTCCGC ((((...)))) | -24.9 kcal/mol | 54.3 °C
4 | GCGGCAACCCGC ((((....)))) | -24.7 kcal/mol | 51.9 °C
5 | GCGGCAACCGC ((((...)))) | -23.4 kcal/mol | 51.7 °C
6 | GCGGCAGCCCGC ((((....)))) | -10.3 kcal/mol | 59.1 °C
7 | GCGGCATCGAAAGATCGC (((..(((....)))))) | -22.7 kcal/mol | 45.6 °C
8 | GCGGCCAGCCGC ((((....)))) | -20.5 kcal/mol | 67.3 °C
9 | GCGGCCGAAAGGCCTCGC ((((((....)))..))) | -12.5 kcal/mol | 56.2 °C
10 | GCGGCCGCCGC ((((...)))) | -19.9 kcal/mol | 55.1 °C
11 | GCGGCCGTCCGC ((((....)))) | -25.8 kcal/mol | 58.6 °C
12 | GCGGCCTACCGC ((((....)))) | -29.4 kcal/mol | 55.8 °C
13 | GCGGCCTTCCGC ((((....)))) | -19.9 kcal/mol | 57.9 °C
14 | GCGGCGCACCGC ((((....)))) | -14.2 kcal/mol | 59.7 °C
15 | GCGGCGCGAAAGCACAGC ((.(.((....)).).)) | -29.9 kcal/mol | 63.7 °C
16 | GCGGCGCGAAAGCCCTGC ((.(.((....)).).)) | -18.3 kcal/mol | 45.6 °C
17 | GCGGCGCGAAAGCCTCGC (((..((....))..))) | -18.6 kcal/mol | 55.8 °C
18 | GCGGCGGCGAAAGCCCGC (((..(((....)))))) | -12.3 kcal/mol | 65.6 °C
19 | GCGGCGGGAAACCGCCAC (.(((((....))))).) | -10.5 kcal/mol | 52.6 °C
20 | GCGGCGTCCCGC ((((....)))) | -14.5 kcal/mol | 56.7 °C
21 | GCGGCTACCGC ((((...)))) | -21 kcal/mol | 57.7 °C
22 | GCGGCTCACCGC ((((....)))) | -26.9 kcal/mol | 63 °C
23 | GCGGCTCCCGC ((((...)))) | -23.7 kcal/mol | 56.9 °C
24 | GCGGCTGCCGC ((((...)))) | -31.2 kcal/mol | 57.1 °C
25 | GCGGCTGGAAACAACCGC ((((.((....)).)))) | -45 kcal/mol | 54 °C

Row | Sequence | folding enthalpy [1] | Tm [2]
26 | GCGGCTTCCGC ((((...)))) | -25.9 kcal/mol | 57.8 °C
27 | GCGGGAGGAAACCCCCAC (.(((.(....).))).) | -10.6 kcal/mol | 27.7 °C
28 | GCGGGAGTCCGC ((((....)))) | -23.6 kcal/mol | 55.7 °C
29 | GCGGGATCGAAAGATCGC (((..(((....)))))) | -13.8 kcal/mol | 51 °C
30 | GCGGGATGCCGC ((((....)))) | -22.6 kcal/mol | 55.8 °C
31 | GCGGGATTCCGC ((((....)))) | -20.5 kcal/mol | 59.1 °C
32 | GCGGGCCCCCGC ((((....)))) | -23.5 kcal/mol | 64.4 °C
33 | GCGGGCCTCCGC ((((....)))) | -22.5 kcal/mol | 64 °C
34 | GCGGGCGAAAGCCGACGC ((((((....)))..))) | -19.9 kcal/mol | 61.9 °C
35 | GCGGGGACGAAAGTCCGC (((..(((....)))))) | -13.2 kcal/mol | 58.5 °C
36 | GCGGGGAGCCGC ((((....)))) | -14.4 kcal/mol | 62.7 °C
37 | GCGGGGCCCGC ((((...)))) | -34.8 kcal/mol | 63.3 °C
38 | GCGGGGCCGAAAGGCCGC (((..(((....)))))) | -10.2 kcal/mol | 59.6 °C
39 | GCGGGGCGAAAGCACGGC ((.(.((....)).).)) | -15.7 kcal/mol | 65.2 °C
40 | GCGGGGCGAAAGCACTGC ((.(.((....)).).)) | -24.7 kcal/mol | 65.5 °C
41 | GCGGGGCGAAAGCGTCGC (((..((....))..))) | -36 kcal/mol | 67.8 °C
42 | GCGGGGGCCGC ((((...)))) | -9.27 kcal/mol | 62.1 °C
43 | GCGGGGGTCCGC ((((....)))) | -22.6 kcal/mol | 61.7 °C
44 | GCGGGTCCGAAAGGACGC (((..(((....)))))) | -11.3 kcal/mol | 52.5 °C
45 | GCGGGTGGAAACACCTGC ((.((((....)))).)) | -37.5 kcal/mol | 59.1 °C
46 | GCGGGTGGAAACACTCGC (((.(((....))).))) | -40.8 kcal/mol | 60.7 °C
47 | GCGGGTGGAAACGTCCGC ((((..(....)..)))) | -32 kcal/mol | 53 °C
48 | GCGGGTGGCCGC ((((....)))) | -15.8 kcal/mol | 62.1 °C
49 | GCGGGTTCCGC ((((...)))) | -25.4 kcal/mol | 57.2 °C
50 | GCGGTAACCCGC ((((....)))) | -27.8 kcal/mol | 54.2 °C
